Experimental data from different studies.
Each line is one published result; the experiments were not run side by side.
Target: Casein kinase I isoform delta (CSNK1D, Homo sapiens, UniProt P48730)
One construct used (P48730 1-294): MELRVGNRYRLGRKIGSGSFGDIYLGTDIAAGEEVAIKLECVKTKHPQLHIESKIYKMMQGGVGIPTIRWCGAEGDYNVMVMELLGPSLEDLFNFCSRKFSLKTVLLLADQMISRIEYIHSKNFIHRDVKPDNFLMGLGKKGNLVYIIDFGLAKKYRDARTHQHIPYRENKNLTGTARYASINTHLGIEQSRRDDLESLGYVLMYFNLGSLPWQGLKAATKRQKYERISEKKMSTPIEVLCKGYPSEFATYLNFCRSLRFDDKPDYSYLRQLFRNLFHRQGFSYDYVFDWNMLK

SMILES | assay | conditions | quantity | result
C1=C/COCc2cc(ccc2OCCN2CCCC2)Nc2nccc(n2)-c2cccc(c2)COC/1 | binding | 0.1 µM | remaining binding | 100%
COc1ccc2[nH]c3c4[nH]c5ccc(OC)cc5c4c4c(c3c2c1)C(=O)NC4=O | binding | 1 µM | remaining binding | 94%
CCCCC(=O)Nc1ccc(-c2ccc3ncn(CCC)c(=O)c3c2)cn1 | binding, competition with immobilised ligand | 0.5 µM | remaining binding | 87%
Cc1ccc(NC(=O)c2ccnc(C(F)(F)F)c2)cc1-c1cc(OCCO)nc(N2CCOCC2)c1 | binding | 1 µM | remaining binding | 99%
COc1ccc2oc(-c3ccc4nc(N)oc4c3)c/c(=N\c3ccccc3NC(=O)CCN)c2c1 | binding | 1 µM | remaining binding | 119%
C#Cc1cnc(Nc2ccnc(CO)c2)nc1Nc1ccccc1S(C)(=O)=NC#N (stereo not drawn) | cell-free assay | 1 µM | remaining signal | 100%
c1cc(Nc2cc(C3CC3)n[nH]2)nc(Nc2ccc3nc[nH]c3c2)n1 | binding, SPR |  | kon | 335000 M⁻¹ s⁻¹
C=CC(=O)N1CCC([C@@H]2CCNc3c(C(N)=O)c(-c4ccc(Oc5ccccc5)cc4)nn32)CC1 | enzyme activity, inhibitor | 1 µM | inhibition | 8%
CC(C)S(=O)(=O)c1ccc2nccc(Nc3ccc4sc(C5CCCC5)nc4c3)c2c1 | enzyme activity, inhibitor | 1 µM | activity vs control | 105%
N#Cc1ccc(NC(=O)Nc2ccccc2)cc1 | cell-free assay, competition with immobilised ligand | 25 µM | remaining binding | 100%
CO[C@@H]1[C@H](N(C)C(=O)c2ccccc2)C[C@H]2O[C@]1(C)n1c3ccccc3c3c4c(c5c6ccccc6n2c5c31)C(=O)NC4 | enzyme activity, inhibitor | 1 µM | inhibition | 0%
c1cc(-c2cnn3cc(-c4ccc(OCCN5CCCCC5)cc4)cnc23)ccn1 | binding, SPR |  | kon | 809000 M⁻¹ s⁻¹
